Holding throughout (assay type): cell-based
The target of data set [1] is Luciferin 4-monooxygenase (Photinus pyralis) (UniProt P08659). Nature of the data set: Effect on firefly luciferase activity expressed in HEK293 cells at 50 uM by luminescence assay. The procedure, abridged:
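HEK293 cells transiently transfected with full-length Photinus (firefly) luciferase. Compounds dissolved in DMSO and diluted in medium to 50 μM final in 0.5% DMSO. Luminescence expressed as % of maximal, relative to 0.5% DMSO vehicle.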

Data set [2] concerns the target Sodium channel protein type 8 subunit alpha (Homo sapiens) (UniProt Q9UQD0). In words: Inhibition of Nav1.6 (unknown origin) expressed in HEK293 cells assessed as activation constant at 10 uM after 1 hr at -70 mV holding potential by whole cell patch clamp method (reference value: 3.4 +/- 0.2 mV). For orientation: Patch clamp records ionic current or voltage across a cell membrane.

Data set [3] deals with T1, Fibroblast growth factor 14/SCN8A (Homo sapiens) (UniProt Q9UQD0+Q92915). In words: Inhibition of Cluc-FGF14 (unknown origin)/CD4-Nav1.6-Nluc (unknown origin) protein-protein interaction using FGF14/NAV1.6 using HEK293 cells expressing FGF14/Nav1.6 by split luciferase complementation assay. Summed up:
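Split-luciferase complementation in HEK293 cells expressing Cluc-FGF14 and CD4-Nav1.6-Nluc. Five-point dose response at 1, 10, 25, 50 and 100 μM.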

Data set [4] concerns the target Sodium channel protein type 8 subunit alpha (Homo sapiens) (UniProt Q9UQD0). Nature of the data set: Inhibition of Nav1.6 (unknown origin) expressed in HEK293 cells assessed as inactivation time constant at 10 uM after 1 hr at -70 mV holding potential by whole cell patch clamp method (reference value: 2.04 +/- 0.3 milliseconds).
Data set [5] shares this target. Nature of the data set: Inhibition of Nav1.6 (unknown origin) expressed in HEK293 cells assessed as V1/2 of steady-state of inactivation at 10 uM after 1 hr at -70 mV holding potential by whole cell patch clamp method (reference value: […]).
Data set [6] has as its system HEK293. In words: Cytotoxicity against HEK293 cells assessed as reduction in cell viability at 50 uM by LDH release assay. Particulars: human, hek293, 50 µM. Summed up:
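LDH release cytotoxicity assay in HEK293 cells, compounds given at 50 μM final. Read-out is % cytotoxicity. Data are mean ± S.E.M.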
Background: LDH leaks from cells whose membrane has failed.

Data set [7] addresses T1, Fibroblast growth factor 14/SCN8A (Homo sapiens). Nature of the data set: Modulation of Cluc-FGF14 (unknown origin)/CD4-Nav1.6-Nluc (unknown origin) protein-protein interaction using FGF14/NAV1.6 using HEK293 cells expressing FGF14/Nav1.6 assessed as luminescent response at 50 uM by split luciferase complementation assay relative to control. Summed up:
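Split-luciferase complementation in HEK293 cells co-transfected with Cluc-FGF14 and CD4-Nav1.6-Nluc plasmids. Compounds in DMSO, diluted in medium to 50 μM final, 0.5% DMSO. Luminescence reported as % maximal vs 0.5% DMSO vehicle.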

Activity calls are given as the source filed them. The rule behind the calls is not given here. Residues, ends and D or L forms follow the SMILES beside them. *: point of attachment. Fmoc = O=C(OCC1c2ccccc2-c2ccccc21)*; Cbz = O=C(OCc1ccccc1)*; Boc = CC(C)(C)OC(=O)*; Bz = O=C(c1ccccc1)*

Sequence of Luciferin 4-monooxygenase (Photinus pyralis) (P08659 whole entry): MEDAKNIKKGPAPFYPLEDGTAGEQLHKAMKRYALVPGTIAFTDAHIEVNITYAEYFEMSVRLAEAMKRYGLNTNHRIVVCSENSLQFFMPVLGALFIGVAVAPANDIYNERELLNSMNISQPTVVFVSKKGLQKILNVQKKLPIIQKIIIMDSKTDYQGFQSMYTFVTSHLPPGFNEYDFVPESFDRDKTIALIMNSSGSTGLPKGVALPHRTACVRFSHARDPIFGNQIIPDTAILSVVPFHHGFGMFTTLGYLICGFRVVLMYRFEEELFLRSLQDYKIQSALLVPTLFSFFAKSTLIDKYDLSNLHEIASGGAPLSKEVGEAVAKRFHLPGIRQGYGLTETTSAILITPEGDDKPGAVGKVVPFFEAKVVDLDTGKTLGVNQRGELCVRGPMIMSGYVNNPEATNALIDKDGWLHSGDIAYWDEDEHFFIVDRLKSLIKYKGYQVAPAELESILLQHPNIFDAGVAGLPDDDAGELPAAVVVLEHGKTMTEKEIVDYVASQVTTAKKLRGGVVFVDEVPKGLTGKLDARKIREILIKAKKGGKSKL
Sequence of Sodium channel protein type 8 subunit alpha (Homo sapiens) (Q9UQD0 whole entry, looked up): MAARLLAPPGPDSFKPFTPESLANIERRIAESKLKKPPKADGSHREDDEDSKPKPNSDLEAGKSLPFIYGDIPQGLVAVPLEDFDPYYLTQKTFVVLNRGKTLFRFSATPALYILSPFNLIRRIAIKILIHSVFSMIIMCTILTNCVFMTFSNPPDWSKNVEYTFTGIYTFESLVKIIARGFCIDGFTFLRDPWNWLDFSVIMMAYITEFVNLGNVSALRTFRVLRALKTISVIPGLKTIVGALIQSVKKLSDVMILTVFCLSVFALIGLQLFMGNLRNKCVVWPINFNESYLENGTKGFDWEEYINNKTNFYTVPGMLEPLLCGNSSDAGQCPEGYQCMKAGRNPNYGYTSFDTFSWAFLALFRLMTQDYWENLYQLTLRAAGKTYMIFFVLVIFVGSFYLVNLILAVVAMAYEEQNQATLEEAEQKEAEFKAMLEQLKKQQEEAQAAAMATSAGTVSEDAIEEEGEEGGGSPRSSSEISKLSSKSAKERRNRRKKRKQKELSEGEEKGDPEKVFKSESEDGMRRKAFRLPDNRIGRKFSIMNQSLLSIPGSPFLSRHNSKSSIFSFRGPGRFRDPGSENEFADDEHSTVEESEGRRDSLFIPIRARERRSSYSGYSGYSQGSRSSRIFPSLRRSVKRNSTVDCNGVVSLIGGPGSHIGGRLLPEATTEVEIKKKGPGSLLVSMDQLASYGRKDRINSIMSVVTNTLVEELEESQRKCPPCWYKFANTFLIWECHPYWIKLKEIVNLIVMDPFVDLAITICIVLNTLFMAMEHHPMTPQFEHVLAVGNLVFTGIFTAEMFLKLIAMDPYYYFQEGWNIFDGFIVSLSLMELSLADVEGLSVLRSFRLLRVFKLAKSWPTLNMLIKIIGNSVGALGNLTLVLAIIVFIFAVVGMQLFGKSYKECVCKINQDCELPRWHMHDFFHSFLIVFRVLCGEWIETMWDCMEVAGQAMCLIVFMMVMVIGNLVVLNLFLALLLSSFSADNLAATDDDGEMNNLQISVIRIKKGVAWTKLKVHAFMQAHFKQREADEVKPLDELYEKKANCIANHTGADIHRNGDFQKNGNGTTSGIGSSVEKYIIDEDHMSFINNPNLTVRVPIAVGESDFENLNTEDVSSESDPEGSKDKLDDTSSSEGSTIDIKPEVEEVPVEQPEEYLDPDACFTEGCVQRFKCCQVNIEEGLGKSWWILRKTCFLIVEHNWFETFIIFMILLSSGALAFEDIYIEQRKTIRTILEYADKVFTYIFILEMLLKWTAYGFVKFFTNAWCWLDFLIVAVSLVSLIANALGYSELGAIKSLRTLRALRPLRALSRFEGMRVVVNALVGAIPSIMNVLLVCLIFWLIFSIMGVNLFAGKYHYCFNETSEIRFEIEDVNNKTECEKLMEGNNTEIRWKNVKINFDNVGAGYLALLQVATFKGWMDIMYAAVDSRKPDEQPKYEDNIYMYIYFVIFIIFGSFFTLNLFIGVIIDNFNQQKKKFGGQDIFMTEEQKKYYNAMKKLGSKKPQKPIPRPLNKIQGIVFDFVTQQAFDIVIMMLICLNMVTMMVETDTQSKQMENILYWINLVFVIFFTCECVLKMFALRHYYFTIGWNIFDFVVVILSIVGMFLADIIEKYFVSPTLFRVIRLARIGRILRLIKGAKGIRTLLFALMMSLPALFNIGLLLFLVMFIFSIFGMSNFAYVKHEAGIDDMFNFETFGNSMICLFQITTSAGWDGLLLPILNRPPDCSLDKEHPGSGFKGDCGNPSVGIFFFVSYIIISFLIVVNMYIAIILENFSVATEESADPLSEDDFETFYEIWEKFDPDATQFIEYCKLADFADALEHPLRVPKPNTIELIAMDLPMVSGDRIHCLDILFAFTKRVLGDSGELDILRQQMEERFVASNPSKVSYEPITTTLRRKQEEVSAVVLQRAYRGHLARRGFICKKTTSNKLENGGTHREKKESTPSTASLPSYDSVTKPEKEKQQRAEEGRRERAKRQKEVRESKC
T1 sequence (Q92915 whole entry, looked up): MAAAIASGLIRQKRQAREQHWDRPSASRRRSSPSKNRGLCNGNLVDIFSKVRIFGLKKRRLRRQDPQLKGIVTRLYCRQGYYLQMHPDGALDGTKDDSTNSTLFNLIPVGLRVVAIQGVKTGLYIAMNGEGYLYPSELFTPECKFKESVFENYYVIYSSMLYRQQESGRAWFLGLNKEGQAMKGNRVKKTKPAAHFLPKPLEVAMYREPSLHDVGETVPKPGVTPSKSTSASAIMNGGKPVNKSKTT
T1 sequence (Q9UQD0 whole entry, looked up): as the sequence (Q9UQD0 whole entry, looked up) above

Regarding `COC(=O)[C@H](CCCCNC(=O)OCC1c2ccccc2-c2ccccc21)NC(=O)[C@@H]1CCCN1C(=O)[C@H](CC(C)C)NC(=O)[C@H](Cc1ccccc1)NC(C)=O` (Ac-FLPK(Fmoc)-OMe), the outcome in data set [1] was inactive. Further, the Kact in data set [2] worked out at 3.9 mV. In addition, the inhibition result in data set [3] was “Dose-dependent effect”. Moreover, the TIME in data set [4] is 5.69e-07 h. Besides, the V1/2 in data set [5] is -57.7 mV. Moreover, in data set [6], the Activity entry is “Non-Toxic”.

Take `CC(=O)N1CCC[C@H]1C(=O)N[C@@H](CC(C)C)C(=O)N[C@@H](CCCCNC(=O)OC(C)(C)C)C(N)=O` (Ac-Pro-Leu-Lys(Boc)-NH2): the outcome in data set [1] was inactive.

On to `CC(C)C[C@H](NC(=O)[C@H](Cc1ccccc1)NC(=O)c1ccccc1)C(=O)N1CCC[C@H]1C(=O)N[C@@H](CCCCNC(=O)OC(C)(C)C)C(N)=O` (Bz-FLPK(Boc)-NH2), for which the outcome in data set [1] was inactive. In data set [3], the inhibition result is “Dose-dependent effect”. Moreover, in data set [6], the Activity entry was “Non-Toxic”.

With `CC(C)C[C@H](NC(=O)[C@H](Cc1ccccc1)NC(=O)OCc1ccccc1)C(=O)N1CCC[C@H]1C(=O)N[C@@H](CCCCNC(=O)OC(C)(C)C)C(N)=O` (Cbz-FLPK(Boc)-NH2), in data set [1], the outcome was inactive.

Consider `COC(=O)[C@H](CCCCNC(=O)OCC1c2ccccc2-c2ccccc21)NC(=O)[C@@H]1CCCN1C(=O)[C@H](CC(C)C)NC(=O)[C@@H](N)Cc1ccccc1` (H-FLPK(Fmoc)-OMe), for which the result in data set [1] was inactive. Besides, in data set [7], the Activity stood at 124%.

Take `CC(C)C[C@H](N)C(=O)N1CCC[C@H]1C(=O)N[C@@H](CCCCN)C(N)=O` (H-Leu-Pro-Lys-NH2): the result in data set [1] was inactive. Besides, the values for the Activity result in data set [6] and in data set [7] were “Non-Toxic” and 142%, respectively.
